These results are taken from BindingDB's records for doi:10.1016/j.ejmech.2013.05.047 (Chulalongkorn University, 2013).

The target of experiment [1] is T1, Lysosomal alpha-glucosidase (Rattus norvegicus, UniProt Q6P7A9). The experiment can be described thus: Inhibition of rat intestine maltase using maltose as substrate incubated for 10 mins prior to substrate addition measured after 40 mins by glucose oxidase colorimetric method. The gist of the method:
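Crude intestinal enzyme supernatant (12,000 g, 30 min) preincubated with test compound (1 mg/mL, 10 µL) at 37 C for 10 min. Substrate in 0.1 M phosphate buffer pH 6.9 was then added: maltose 0.58 mM for maltase, sucrose 20 mM for sucrase. Incubated 40 min at 37 C, stopped by heating at 80 C for 15 min. Released glucose measured by the glucose oxidase kit. % inhibition = [(A0 − A1)/A0] × 100.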

The target of experiment [2] is T1, Lysosomal alpha-glucosidase. Description: Non-competitive inhibition of rat intestine maltase using maltose as substrate by Lineweaver-Burk plot analysis. A digest of the protocol: (§1)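 Same maltase/sucrase reactions, with activity held at 0.45 (maltase) and 0.09 (sucrase) U/mg protein. Inhibitor 0 to 20.4 mM against substrate 1.0 to 20.0 mM. Vmax and Km obtained from Lineweaver–Burk intercepts and slopes. Ki (EI) from a secondary plot of slope versus inhibitor concentration; Ki′ (ESI) from a secondary plot of intercept versus inhibitor concentration.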

The target is the same in experiment [3]. Description: Competitive inhibition of rat intestine maltase using maltose as substrate by Lineweaver-Burk plot analysis. A digest of the protocol: as §1

As usually defined, the IC50 is the concentration at which inhibition is half-maximal. One may read the Ki as the dissociation constant of the complex between target and ligand, obtained from inhibition or displacement.

T1 sequence (Q6P7A9 whole entry): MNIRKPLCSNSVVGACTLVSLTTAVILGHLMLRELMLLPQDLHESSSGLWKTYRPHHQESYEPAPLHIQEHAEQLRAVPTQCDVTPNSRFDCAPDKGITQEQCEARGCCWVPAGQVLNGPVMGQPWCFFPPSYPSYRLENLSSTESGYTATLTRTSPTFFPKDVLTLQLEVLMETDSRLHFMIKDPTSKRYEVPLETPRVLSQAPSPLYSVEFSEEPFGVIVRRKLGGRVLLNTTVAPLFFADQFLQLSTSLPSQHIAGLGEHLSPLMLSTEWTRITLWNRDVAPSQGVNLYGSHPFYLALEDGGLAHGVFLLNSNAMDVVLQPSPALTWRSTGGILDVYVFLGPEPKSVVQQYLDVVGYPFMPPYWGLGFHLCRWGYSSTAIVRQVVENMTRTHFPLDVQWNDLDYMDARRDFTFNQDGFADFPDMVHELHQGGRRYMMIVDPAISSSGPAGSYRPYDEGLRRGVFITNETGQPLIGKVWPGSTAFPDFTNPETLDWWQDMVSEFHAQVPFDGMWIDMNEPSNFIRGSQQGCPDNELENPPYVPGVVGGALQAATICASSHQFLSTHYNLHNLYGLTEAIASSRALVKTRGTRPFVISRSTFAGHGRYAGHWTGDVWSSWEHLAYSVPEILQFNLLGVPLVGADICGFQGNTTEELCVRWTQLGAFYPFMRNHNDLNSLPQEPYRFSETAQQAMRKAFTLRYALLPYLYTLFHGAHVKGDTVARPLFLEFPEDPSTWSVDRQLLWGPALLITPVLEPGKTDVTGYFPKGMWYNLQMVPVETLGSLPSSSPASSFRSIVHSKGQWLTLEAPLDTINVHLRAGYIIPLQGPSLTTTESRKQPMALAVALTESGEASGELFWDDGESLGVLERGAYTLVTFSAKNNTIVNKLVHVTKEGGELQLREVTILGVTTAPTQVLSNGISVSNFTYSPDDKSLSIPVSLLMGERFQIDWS

Take `COc1ccc(/C=C/C(=O)O[C@@H]2C[C@@H](O)[C@H](O)[C@@H](O)[C@H]2O)cc1O`: half-maximal inhibition in experiment [1] (IC50) required 20.8 µM.
Still for that read-out and setting: the figure for `COc1cc(/C=C/C(=O)O[C@H]2C[C@@H](O)[C@H](O)[C@@H](O)[C@H]2O)ccc1O` is 21.1 µM.
`O=C(O)/C=C/c1ccc(O)c(O)c1` [3,4-Dihydroxycinnamate, XVII] had an IC50 in experiment [1] of 34.7 µM.
The same measure, in the same setting: the figure for `COc1ccc(/C=C/C(=O)O[C@H]2C[C@@H](O)[C@H](O)[C@@H](O)[C@H]2O)cc1O` is 367 µM; for `COc1cc(/C=C/C(=O)O[C@@H]2C[C@@H](O)[C@H](O)[C@@H](O)[C@H]2O)ccc1O` it is 51.9 µM.
As for `O=C(/C=C/c1ccc(O)c(O)c1)O[C@@H]1C[C@@H](O)[C@H](O)[C@@H](O)[C@H]1O`, the Ki in experiment [2] amounted to 64.5 µM; in experiment [3], 23.8 µM. The molecule further gave an IC50 in experiment [1] of 5.31 µM.
Regarding `O=C(/C=C/c1ccc(O)c(O)c1)O[C@H]1C[C@@H](O)[C@H](O)[C@@H](O)[C@H]1O`, the IC50 in experiment [1] was determined as 497 µM.
